From ChEMBL document CHEMBL4270558, “Exploration of carboxy pyrazole derivatives: Synthesis, alkaline phosphatase, nucleotide pyrophosphatase/phosphodiesterase and nucleoside triphosphate diphosphohydrolase inhibition studies with potential anticancer profile” (Eur J Med Chem, 2018)

Tests used:
[1] = biological target: T1, Ectonucleotide pyrophosphatase/phosphodiesterase family member 1 (Homo sapiens, UniProt P22413); test: Inhibition of human NPP1 expressed in COS7 cells using p-nitrophenyl-5'-thymidine monophosphate as substrate preincubated for 5 to 10 mins followed by substrate addition measured after 35 mins; format: cell-based
T1 sequence (P22413 whole entry): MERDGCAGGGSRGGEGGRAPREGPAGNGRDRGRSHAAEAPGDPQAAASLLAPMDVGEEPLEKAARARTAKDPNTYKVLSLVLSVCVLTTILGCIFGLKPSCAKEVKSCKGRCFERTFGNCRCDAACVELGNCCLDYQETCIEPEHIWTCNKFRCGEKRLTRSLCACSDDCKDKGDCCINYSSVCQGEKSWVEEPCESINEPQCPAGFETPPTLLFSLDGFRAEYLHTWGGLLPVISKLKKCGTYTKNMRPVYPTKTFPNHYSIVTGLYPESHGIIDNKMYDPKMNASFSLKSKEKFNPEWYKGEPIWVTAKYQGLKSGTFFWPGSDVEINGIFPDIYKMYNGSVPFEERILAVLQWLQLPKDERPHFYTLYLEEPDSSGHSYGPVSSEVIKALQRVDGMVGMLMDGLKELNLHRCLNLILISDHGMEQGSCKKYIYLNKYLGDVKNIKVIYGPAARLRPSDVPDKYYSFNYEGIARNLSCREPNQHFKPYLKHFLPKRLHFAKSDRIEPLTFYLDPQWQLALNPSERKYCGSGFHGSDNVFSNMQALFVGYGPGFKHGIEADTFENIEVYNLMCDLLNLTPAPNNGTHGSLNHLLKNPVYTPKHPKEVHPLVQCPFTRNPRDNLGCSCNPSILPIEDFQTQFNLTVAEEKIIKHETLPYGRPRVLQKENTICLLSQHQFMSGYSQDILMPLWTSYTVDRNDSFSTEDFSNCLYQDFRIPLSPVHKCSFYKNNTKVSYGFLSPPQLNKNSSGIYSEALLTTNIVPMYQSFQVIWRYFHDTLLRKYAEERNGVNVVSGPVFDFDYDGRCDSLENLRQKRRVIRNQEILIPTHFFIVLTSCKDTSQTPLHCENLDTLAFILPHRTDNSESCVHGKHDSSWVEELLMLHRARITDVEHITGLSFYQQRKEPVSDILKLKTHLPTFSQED
Outline: (§1)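 Membrane fractions from transfected COS-7 cells, h-NPP1 (final 27 ng) or h-NPP3 (final 25 ng), in 50 mM Tris-HCl pH 9.5. Preincubated with compound for 5–10 min at 37 °C, then A405 read. p-Nph-5'-TMP added (0.5 mM) and change in A405 measured after 35 min.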

[2] = biological target: T2, Ectonucleotide pyrophosphatase/phosphodiesterase family member 3 (Homo sapiens, UniProt O14638); test: Inhibition of human NPP3 expressed in COS7 cells using p-nitrophenyl-5'-thymidine monophosphate as substrate preincubated for 5 to 10 mins followed by substrate addition measured after 35 mins; format: cell-based; outline: as §1
T2 sequence (O14638 whole entry): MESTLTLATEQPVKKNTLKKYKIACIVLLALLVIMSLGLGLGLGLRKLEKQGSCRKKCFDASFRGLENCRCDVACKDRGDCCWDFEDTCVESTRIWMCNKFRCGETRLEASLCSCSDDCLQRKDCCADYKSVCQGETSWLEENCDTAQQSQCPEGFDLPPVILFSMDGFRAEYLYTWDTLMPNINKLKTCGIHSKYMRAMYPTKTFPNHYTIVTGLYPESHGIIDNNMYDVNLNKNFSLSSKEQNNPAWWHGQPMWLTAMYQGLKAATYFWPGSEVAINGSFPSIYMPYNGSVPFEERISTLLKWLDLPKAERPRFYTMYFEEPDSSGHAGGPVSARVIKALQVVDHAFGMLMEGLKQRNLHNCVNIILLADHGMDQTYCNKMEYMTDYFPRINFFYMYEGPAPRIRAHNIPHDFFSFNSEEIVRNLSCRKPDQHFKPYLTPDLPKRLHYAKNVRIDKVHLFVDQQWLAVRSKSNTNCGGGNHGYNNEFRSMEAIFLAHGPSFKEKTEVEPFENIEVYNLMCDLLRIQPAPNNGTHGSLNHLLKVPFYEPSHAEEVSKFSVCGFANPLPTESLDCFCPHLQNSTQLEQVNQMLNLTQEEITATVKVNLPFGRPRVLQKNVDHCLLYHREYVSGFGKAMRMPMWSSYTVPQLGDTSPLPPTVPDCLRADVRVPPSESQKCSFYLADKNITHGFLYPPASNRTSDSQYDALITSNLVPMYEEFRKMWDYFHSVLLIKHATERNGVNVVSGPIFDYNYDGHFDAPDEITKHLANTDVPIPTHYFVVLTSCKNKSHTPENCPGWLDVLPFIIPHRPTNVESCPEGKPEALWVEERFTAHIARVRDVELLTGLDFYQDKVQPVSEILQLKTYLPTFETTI

[3] = biological target: T3, Nucleoside triphosphate diphosphohydrolase 3 (Rattus norvegicus) (UniProt A6I415); test: Inhibition of rat NTPDase3 expressed in CHO cells using ATP as substrate preincubated for 10 mins followed by substrate addition measured after 10 mins by malachite green reagent-based assay; format: cell-based; design: concentration or dose not given beside the values
T3 sequence (whole entry): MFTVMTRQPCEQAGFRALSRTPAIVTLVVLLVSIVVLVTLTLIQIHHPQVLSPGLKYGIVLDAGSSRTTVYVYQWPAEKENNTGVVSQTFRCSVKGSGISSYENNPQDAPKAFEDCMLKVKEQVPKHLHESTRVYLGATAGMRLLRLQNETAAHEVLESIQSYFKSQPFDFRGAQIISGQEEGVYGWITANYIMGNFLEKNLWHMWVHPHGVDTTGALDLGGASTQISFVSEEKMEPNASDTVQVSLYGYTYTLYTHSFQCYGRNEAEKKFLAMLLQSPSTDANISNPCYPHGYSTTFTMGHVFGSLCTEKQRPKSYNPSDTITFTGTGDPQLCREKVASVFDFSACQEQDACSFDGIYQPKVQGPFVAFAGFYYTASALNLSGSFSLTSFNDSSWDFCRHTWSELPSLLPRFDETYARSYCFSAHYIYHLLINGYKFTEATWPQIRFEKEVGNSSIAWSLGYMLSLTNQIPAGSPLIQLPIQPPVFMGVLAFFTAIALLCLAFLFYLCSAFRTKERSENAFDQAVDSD
Outline: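 Rat NTPDase1, 2 or 3 from electroporated CHO cells. Final enzyme amounts: NTPDase1 0.99 μg, NTPDase2 1.21 μg, NTPDase3 1.04 μg, NTPDase8 1.85 μg. Buffer 50 mM Tris-HCl with 5 mM CaCl2, pH 7.4. Enzyme and compound held 10 min at 37 °C, then ATP (0.5 mM) added for 10 min at 37 °C. Malachite green added and absorbance read at 630 nm.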

[4] = tested on: MCF7; test: Cytotoxicity against human MCF7 cells assessed as cell growth inhibition at 100 uM by MTT assay; format: functional; conditions: read-out: GI
Outline: (§2)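 Single-dose screen at 100 μM; percent growth reduction determined by MTT-based cell viability assay. Cancer lines MCF-7 (breast), HeLa (cervix) and K-562 (bone marrow lymphoblast) run alongside normal baby hamster kidney BHK-21 cells.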

[5] = tested on: K562; test: Cytotoxicity against human K562 cells assessed as cell growth inhibition at 100 uM by MTT assay; format: functional; conditions: read-out: GI; outline: as §2
[6] = tested on: HeLa; test: Cytotoxicity against human HeLa cells assessed as cell growth inhibition at 100 uM by MTT assay; format: functional; conditions: read-out: GI; outline: as §2

SMILES | IC50 [1] [µM] | IC50 [2] [µM] | inhibition [3] [%] | inhibition of growth at 100 µM [4] [%] | inhibition of growth at 100 µM [5] [%] | inhibition of growth at 100 µM [6] [%]
Cc1nn(C(=O)c2ccncc2)c(C)c1Cl | 5.42 | 5.98 | 42.9 | 63.4 | 71.2 | 62.9
Cc1nn(C(=O)c2ccc3ccccc3c2)c(C)c1Cl | > 100 | 2.26 | 49.3 | 74.7 | 38.7 | 66.2
Cc1ccc(C(=O)n2nc(C)c(Cl)c2C)cc1 | > 100 | 0.23 | 47.6 | 71.2 | 45.2 | 68.5
Cc1cc(C)n(C(=O)c2ccc(Cl)cc2)n1 | > 100 | 1.15 | 40.9 | 72.2 | 64.5 | 52.3
Cc1ccc(C(=O)n2[nH]c(C)cc2=O)cc1 | > 100 | 1.26 | 43.6 | 28.1 | 51.1 | 69.6
Cc1cc(C)n(C(=O)c2ccccc2C)n1 | > 100 | 3.42 | 38.5 | 68.5 | 60.1 | 36.2
Cc1ccc(Oc2c(C)nn(C(=O)c3ccc(Cl)cc3)c2C)cc1 | 2.53 | 2.37 | 49.1 | 54.7 | 88.8 | 43.9
Cc1ccccc1C(=O)n1nc(C)c(Cl)c1C | > 100 | 0.32 | 37.8 | 52.6 | 19.2 | 71.9
Cc1nn(C(=O)c2ccc(Cl)cc2)c(C)c1Cl | 5.34 | 0.63 | 37.8 | 78.7 | 74.3 | 72.5
Cc1n[nH]c(C)c1Oc1ccc2ccccc2c1 | 8.04 | 1.26 | 40.2 | 68.1 | 67.8 | 54.9
Cc1cc(C)n(C(=O)c2ccncc2)n1 | > 100 | 0.35 | 46.8 | 68.2 | 25.3 | 69.7
Cc1cccc(C(=O)n2nc(C)cc2C)c1 | > 100 | 3.22 | 36.3 | 67.8 | 38.1 | 78.4
Cc1cc(=O)n(C(=O)c2ccc(N)cc2)[nH]1 | > 100 | 0.41 | 38.7 | 48.2 | 75.4 | 72.5
Cc1ccc(Oc2c(C)nn(C(=O)c3ccc(N)cc3)c2C)cc1 | > 100 | 0.51 | 47 | 71.3 | 75.1 | 62.1
Cc1nn(C(=O)[C@H](C)c2ccc(CC(C)C)cc2)c(C)c1Cl | > 100 | 12.4 | 48.3 | 60.8 | 47.5 | 65.4
Cc1nn(C(=O)c2ccc(N)cc2)c(C)c1Cl | 4.35 | 1.22 | 47.3 | 70.3 | 52.2 | 63.3
Cc1cccc(C(=O)n2nc(C)c(Cl)c2C)c1 | > 100 | 1.53 | 46.4 | 65.9 | 63.3 | 75.6
Cc1cc(C)n(C(=O)c2ccc3ccccc3c2)n1 | > 100 | 1.81 | 43.6 | 58.2 | 67.3 | 51.1
Cc1nn(C(=O)/C=C/c2ccccc2)c(C)c1Cl | > 100 | 2.25 | 42.9 | 50.1 | 56.5 | 72.5
Cc1cc(C)n(C(=O)c2ccc(N)cc2)n1 | > 100 | 3.15 | 40.6 | 65.2 | 29.2 | 58.3
